Source: ChEMBL document CHEMBL1148329, “Synthesis and structure-activity studies on N-[5-(1H-imidazol-4-yl)-5,6,7,8-tetrahydro-1-naphthalenyl]methanesulfonamide, an imidazole-containing alpha(1A)-adrenoceptor agonist” (J Med Chem, 2004)
Calls of active or inactive are those of the source. The rule behind the calls is not given here.

Columns and labels:
[1] = target: Alpha adrenergic receptor 1A and 1D (Rattus norvegicus) (UniProt P23944+P43140); experiment: Selectivity is ratio of pKi (binding affinity) of Alpha-1D to that of alpha1A; format: protein assay
[2] = target: T1, Alpha-1A adrenergic receptor (Bos taurus, UniProt P18130); experiment: In vitro binding affinity towards alpha-1A adrenergic receptor of bovine clone in radioligand binding assay
T1 sequence (P18130 whole entry): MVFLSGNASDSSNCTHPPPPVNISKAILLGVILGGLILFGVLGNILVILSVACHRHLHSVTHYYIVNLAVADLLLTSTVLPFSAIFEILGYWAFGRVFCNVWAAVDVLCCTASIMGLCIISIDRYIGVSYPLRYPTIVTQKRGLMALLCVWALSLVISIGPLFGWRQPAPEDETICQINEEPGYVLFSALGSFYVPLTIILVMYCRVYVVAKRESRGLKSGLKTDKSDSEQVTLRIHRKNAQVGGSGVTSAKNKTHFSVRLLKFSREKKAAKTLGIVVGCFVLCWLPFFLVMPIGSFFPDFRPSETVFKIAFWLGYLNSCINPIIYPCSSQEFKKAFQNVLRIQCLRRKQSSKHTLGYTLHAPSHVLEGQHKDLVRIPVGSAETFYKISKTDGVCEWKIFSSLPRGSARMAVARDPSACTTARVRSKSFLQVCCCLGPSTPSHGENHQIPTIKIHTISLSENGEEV

[3] = target: Alpha adrenergic receptor 1A and 1B (Rattus norvegicus) (UniProt P15823+P43140); experiment: Selectivity is ratio of pKi (binding affinity) of alpha-1B receptor to that of alpha-1A receptor.; format: protein assay
Alpha adrenergic receptor 1A and 1B (Rattus norvegicus), sequence (P15823 whole entry, looked up, one chain of several): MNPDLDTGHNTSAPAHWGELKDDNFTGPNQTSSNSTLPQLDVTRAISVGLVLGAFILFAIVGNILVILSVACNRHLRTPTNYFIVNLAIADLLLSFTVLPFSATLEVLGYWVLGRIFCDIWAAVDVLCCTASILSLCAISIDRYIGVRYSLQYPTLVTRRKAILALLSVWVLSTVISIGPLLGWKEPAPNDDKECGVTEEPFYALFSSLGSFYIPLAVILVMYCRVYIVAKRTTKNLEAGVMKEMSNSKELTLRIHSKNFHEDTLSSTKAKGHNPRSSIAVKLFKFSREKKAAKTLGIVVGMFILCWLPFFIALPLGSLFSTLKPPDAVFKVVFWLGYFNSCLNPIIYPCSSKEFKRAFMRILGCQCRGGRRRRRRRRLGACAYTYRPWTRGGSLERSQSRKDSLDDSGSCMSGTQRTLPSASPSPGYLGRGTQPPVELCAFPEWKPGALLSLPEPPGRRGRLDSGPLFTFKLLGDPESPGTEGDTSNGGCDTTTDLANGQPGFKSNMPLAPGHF

[4] = target: T2, Alpha-1B adrenergic receptor (Mesocricetus auratus, UniProt P18841); experiment: In vitro binding affinity towards alpha-1B adrenergic receptor of hamster clone in radioligand binding assay; format: single protein
T2 sequence (P18841 whole entry): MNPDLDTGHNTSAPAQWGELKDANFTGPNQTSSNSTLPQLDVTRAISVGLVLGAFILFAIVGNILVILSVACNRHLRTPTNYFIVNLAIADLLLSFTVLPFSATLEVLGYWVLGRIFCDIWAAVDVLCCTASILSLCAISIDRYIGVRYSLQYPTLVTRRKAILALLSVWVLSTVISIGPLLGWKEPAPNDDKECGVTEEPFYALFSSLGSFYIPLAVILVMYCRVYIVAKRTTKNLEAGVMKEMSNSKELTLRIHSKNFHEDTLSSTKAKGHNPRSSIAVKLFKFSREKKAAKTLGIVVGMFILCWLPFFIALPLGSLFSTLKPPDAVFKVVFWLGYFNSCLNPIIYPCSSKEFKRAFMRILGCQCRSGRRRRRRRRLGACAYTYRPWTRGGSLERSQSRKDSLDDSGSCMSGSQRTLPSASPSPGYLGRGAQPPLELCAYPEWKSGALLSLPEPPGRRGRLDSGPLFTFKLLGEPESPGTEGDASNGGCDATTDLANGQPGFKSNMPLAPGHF
How it was run: (§1)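 Radioligand binding at α1 subtypes: α1A from rat submaxillary gland, α1B hamster clone, α1D rat clone. Run essentially per an earlier method.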

[5] = target: Alpha-1A adrenergic receptor (Oryctolagus cuniculus) (UniProt O02824); experiment: Functional agonism of the compounds to constrict tissue containing the alpha-1A adrenergic receptor in rabbit urethra; Inactive
[6] = target: T3, Alpha-1D adrenergic receptor (Rattus norvegicus, UniProt P23944); experiment: In vitro binding affinity towards alpha-1D adrenergic receptor of rat clone in radioligand binding assay; how it was run: as §1
T3 sequence (P23944 whole entry): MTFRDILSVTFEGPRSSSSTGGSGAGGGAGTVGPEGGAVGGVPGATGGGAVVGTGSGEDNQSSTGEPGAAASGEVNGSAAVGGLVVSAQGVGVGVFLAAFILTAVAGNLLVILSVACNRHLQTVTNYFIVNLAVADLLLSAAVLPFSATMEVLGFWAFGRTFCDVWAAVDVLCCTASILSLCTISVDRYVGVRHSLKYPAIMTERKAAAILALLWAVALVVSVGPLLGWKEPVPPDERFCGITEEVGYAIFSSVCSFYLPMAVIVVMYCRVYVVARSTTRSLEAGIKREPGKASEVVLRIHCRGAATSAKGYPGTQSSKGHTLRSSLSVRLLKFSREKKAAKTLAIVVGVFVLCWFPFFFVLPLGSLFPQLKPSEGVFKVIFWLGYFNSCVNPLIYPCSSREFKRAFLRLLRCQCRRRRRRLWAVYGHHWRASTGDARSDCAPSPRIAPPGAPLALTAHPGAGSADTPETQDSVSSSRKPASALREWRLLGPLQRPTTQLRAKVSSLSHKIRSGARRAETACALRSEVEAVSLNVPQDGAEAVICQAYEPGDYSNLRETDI

[7] = target: T4, Alpha-1A adrenergic receptor (Rattus norvegicus, UniProt P43140); experiment: In vitro binding affinity towards alpha-1A adrenergic receptor of rat submaxillary gland in radioligand binding assay; how it was run: as §1
T4 sequence (P43140 whole entry): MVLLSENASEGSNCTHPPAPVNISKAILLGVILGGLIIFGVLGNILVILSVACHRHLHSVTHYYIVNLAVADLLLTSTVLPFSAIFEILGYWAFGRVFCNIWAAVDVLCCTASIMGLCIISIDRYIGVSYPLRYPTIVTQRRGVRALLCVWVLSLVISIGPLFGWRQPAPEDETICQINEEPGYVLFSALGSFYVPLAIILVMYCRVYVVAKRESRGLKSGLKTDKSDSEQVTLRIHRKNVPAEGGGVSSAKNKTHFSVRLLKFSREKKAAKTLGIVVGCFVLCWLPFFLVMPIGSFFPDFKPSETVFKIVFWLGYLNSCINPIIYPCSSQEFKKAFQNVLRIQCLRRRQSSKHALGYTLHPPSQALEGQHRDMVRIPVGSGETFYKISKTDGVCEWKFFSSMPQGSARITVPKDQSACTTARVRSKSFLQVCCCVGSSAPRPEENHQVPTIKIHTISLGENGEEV

[8] = target: T5, Alpha-1A adrenergic receptor (Oryctolagus cuniculus) (UniProt O02824); experiment: Efficacy relative to phenylephrine (PE) to constrict tissue containing the alpha-1A adrenergic receptor in rabbit urethra; format: functional, tissue-based
T5 sequence (whole entry): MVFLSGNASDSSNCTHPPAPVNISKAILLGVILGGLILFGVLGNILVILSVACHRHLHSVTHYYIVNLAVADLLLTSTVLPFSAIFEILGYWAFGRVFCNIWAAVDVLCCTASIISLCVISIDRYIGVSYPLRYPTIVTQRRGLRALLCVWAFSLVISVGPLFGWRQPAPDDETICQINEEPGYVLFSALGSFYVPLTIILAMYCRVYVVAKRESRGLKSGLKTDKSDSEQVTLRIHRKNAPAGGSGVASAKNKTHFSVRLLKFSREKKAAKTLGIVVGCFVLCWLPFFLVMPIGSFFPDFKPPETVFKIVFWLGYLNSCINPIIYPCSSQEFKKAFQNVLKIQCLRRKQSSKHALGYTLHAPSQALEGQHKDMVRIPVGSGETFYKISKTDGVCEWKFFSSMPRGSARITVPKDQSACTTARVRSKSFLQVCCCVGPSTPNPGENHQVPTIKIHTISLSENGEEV
How it was run: (§2)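 α1-agonist dose–response curves in isolated tissue: rabbit urethra (α1A), rat spleen (α1B), rat aorta (α1D). Agonist potency and efficacy read from the concentration–response curves.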

[9] = target: T6, Alpha-1D adrenergic receptor (Rattus norvegicus) (UniProt P23944); experiment: Functional agonism of the compounds to constrict tissue containing the alpha-1D adrenergic receptor in rat aorta; format: tissue-based
T6 sequence (whole entry): T3 sequence (P23944 whole entry)
How it was run: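 Agonist dose–response curves were run on isolated tissue: rabbit urethra for α1A, rat spleen for α1B, and rat aorta for α1D.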

[10] = target: T6, Alpha-1D adrenergic receptor (Rattus norvegicus); experiment: Efficacy relative to phenylephrine (PE) constrict tissue containing the alpha-1D adrenergic receptor in rat aorta; format: functional, tissue-based; how it was run: as §2
Canis familiaris [11] = experiment: Uroselectivity was determined by measuring effective dose required for 20 mmHg increase of mean arterial pressure (MAP) in vivo in dog; format: functional, Canis lupus familiaris, Artery
How it was run: (§3)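 Dog model recording intraurethral pressure (IUP) and mean arterial pressure (MAP) simultaneously. Increasing iv doses given, maximal effect of each dose taken. Doses giving a 5 mmHg rise in IUP (ED Δ5) or 20 mmHg rise in MAP (ED Δ20) were calculated, in nmol/kg ± SEM, n ≥ 4 (2 or 3 where footnoted).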

[12] = target: T7, Alpha-2A adrenergic receptor (Homo sapiens, UniProt P08913); experiment: In vitro binding affinity towards alpha-2A adrenergic receptor of human clone in radioligand binding assay
T7 sequence (P08913 whole entry): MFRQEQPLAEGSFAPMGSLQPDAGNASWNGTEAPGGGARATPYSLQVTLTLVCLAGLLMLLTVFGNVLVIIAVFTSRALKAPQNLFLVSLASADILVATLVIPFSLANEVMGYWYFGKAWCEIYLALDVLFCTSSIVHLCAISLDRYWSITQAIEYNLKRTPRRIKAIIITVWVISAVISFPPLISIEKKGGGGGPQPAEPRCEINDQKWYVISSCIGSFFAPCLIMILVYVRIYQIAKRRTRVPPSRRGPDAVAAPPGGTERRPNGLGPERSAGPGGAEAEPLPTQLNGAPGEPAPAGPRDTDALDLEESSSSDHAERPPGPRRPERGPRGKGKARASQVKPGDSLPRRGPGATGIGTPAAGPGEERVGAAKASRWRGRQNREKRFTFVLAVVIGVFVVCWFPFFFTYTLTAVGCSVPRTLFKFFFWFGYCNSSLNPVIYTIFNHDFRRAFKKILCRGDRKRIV

[13] = target: T8, Alpha-2B adrenergic receptor (Rattus norvegicus, UniProt P19328); experiment: In vitro binding affinity towards alpha-2B adrenergic receptor of rat neonatal lung in radioligand binding assay
T8 sequence (P19328 whole entry): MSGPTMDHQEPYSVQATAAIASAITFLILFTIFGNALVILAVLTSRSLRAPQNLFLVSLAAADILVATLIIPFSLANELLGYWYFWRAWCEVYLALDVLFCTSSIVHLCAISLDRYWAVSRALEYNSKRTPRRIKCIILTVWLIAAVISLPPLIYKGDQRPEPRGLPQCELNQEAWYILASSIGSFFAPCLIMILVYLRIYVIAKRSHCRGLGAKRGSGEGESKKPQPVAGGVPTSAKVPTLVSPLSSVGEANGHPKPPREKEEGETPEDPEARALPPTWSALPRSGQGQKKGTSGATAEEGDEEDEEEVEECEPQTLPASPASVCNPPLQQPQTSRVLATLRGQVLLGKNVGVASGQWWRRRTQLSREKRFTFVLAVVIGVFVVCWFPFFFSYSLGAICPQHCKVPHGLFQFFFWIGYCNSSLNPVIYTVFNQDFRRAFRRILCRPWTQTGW

Canis familiaris [14] = experiment: Uroselectivity was determined by measuring effective dose required for 5 mmHg increase of intraurethral pressure (IUP) in vivo in dog; format: functional, Canis lupus familiaris; how it was run: as §3

Structure (SMILES) | Selectivity [1] | Ki [2] | Selectivity [3] | Ki [4] | pD2 [5] | Ki [6] | Ki [7] | Efficacy [8] | pD2 [9] | Efficacy [10] | ED delta20 (Canis familiaris [11]) | Ki [12] | Ki [13] | ED delta5 (Canis familiaris [14])
COC(=O)Nc1cccc2c1CCCC2c1c[nH]cn1 (centres undefined) | 30 | 148 nM | 100 | – | – | – | – | – | – | – | – | – | – | –
CCS(=O)(=O)Nc1cccc(C2CCNC2)c1 (centres undefined) | 2 | – | > 20 | > 10000 nM | inactive | 1000 nM | 501 nM | – | – | – | – | – | – | –
CS(=O)(=O)Nc1c(O)ccc2c1CCCC2C1=NCCN1 (centres undefined) | – | – | – | 2950 nM | – | 1480 nM | – | 88% | 5.59 | 100% | 0.27 nM/kg | 33.1 nM | 245 nM | 0.16 nM/kg
CCS(=O)(=O)Nc1cccc2c1CCCC2CN (centres undefined) | > 10 | – | > 10 | > 10000 nM | inactive | > 10000 nM | 794 nM | – | – | – | – | – | – | –
